UHRF1 binding = UHRF1 methyl-DNA binding inhibition | inhibition, % at 4.4 µM | UHRF1 binding to methylated oligo, TR-FRET | hit rate 0.75% among 370,000 | Q96T88; in the data active means inhibition above about 21%;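 further: UHRF1 SRA domain binding a hemimethylated CpG hairpin DNA probe; 0% = median of test compound wells and 100% = reference inhibitor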
MBD2 DNA inh = inhibitors of human MBD2 binding to methylated oligonucleotide; AID 686964; Q9UBB5; inhibition, % at 4.4 µM; hit rate 0.31% among 370,000; TR-FRET; in the data active means inhibition above about 13%
Target sequence (Q9UBB5 whole entry, looked up): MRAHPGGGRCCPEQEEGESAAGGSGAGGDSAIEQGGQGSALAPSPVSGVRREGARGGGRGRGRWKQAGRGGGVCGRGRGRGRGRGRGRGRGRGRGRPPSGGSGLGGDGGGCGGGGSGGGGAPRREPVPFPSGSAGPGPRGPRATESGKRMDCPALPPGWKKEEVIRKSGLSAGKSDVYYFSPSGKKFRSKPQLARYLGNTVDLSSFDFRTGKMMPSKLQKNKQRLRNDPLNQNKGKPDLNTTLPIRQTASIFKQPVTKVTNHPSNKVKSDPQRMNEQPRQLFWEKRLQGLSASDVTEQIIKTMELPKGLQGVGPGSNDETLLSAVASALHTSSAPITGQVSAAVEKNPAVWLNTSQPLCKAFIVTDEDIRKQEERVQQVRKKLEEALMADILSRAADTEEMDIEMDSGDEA
LEDGF integ inh = blocks HIV-1 LEDGF/p75-dependent DNA integration; inhibition, % at 3.7 µM; TR-FRET IN-LEDGF/p75 DNA integration, Eu/Cy5; hit rate 0.64% among 370,000;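 active means inhibition above the screen-wide mean plus 3 SD, cut at about 13% in these data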;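 further: signal is the Cy5 over europium emission ratio at 671 and 618 nm; 0% = plate median of compound wells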
TDP2 absorb = TDP2 (human) inhibition, absorbance primary screen | O95551 | recombinant TDP2, T5PNP hydrolysis, p-nitrophenol absorbance 415 nm | inhibition, % at 12.8 µM | hit rate 0.34% among 370,000 | AID 720702;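 active means inhibition above the mean of all tested compounds plus 3 SD, set per campaign, cut at about 25% in these data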;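 further: 0% = DMSO with enzyme and 100% = buffer with substrate but no TDP2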
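Material: recombinant human TDP2; quantity: TDP2 enzyme at 120 nM final; medium: Tris-HCl pH 7.5 with MgCl2; compound: single concentration, 12.8 µM nominal, with 1% DMSO; incubation: 2 h enzyme incubation at 37 °C; signal: epi absorbance; measure: percent inhibition; benchmarks: high control without enzyme, low control DMSO plus TDP2; repeats: singlicate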
core dimer inh = blocks dimerization of HCV core protein; hit rate 0.33% among 300,000; AID 1899; inhibition, % at 5 µM; TR-FRET GST/Flag-core106 dimerization, 1536-well;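 active means inhibition above the mean of all tested compounds plus 3 SD, set per screening campaign, cut at about 45% in these data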
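test system = GST/Flag-tagged HCV core106 proteins | probe or stimulus = Eu donor and XL665 acceptor anti-tag antibodies | times = compound-protein-antibody incubation 4 h at 22.5 °C | signal = TR-FRET, excitation 340 nm, emission 617 and 671 nm | measure = percent inhibition of core106 dimerization signal | controls = wells lacking GST-core106 and wells with excess unlabelled core106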
An asterisk follows results filed as active; / = no result given; ! = not confirmed by another sample. Shown are actives, neighbours in structure and some others; about 1.8% of the full set was active somewhere.

SMILES | UHRF1 binding | MBD2 DNA inh | LEDGF integ inh | TDP2 absorb | core dimer inh
COc1ccc(N2CCN(C(=O)c3cc4c(s3)-c3ccccc3S(=O)(=O)C4)CC2)cc1 | 22.3* | 4.8 | 0.7 | 10.2 | 3.4
COC(=O)C1CCC(=S)N1C(=O)c1ccccc1 (configuration not stated) | 26.8* | -3.2 | -0.6 | -21.7 | -1.4
CN1CCOc2ccc(S(=O)(=O)NCCc3ccc(Cl)cc3)cc21 | 29.8* | 5.4 | 6.6 | -11.1 | 3.0
Cc1ccc(CN2CCCCC(NC(=O)c3ccc(COc4ccccc4)cc3)C2=O)cc1 (configuration not stated) | 1.8 | -1.1 | 1.6 | -0.7 | /
O=C(NCc1cccs1)C1CCN(S(=O)(=O)c2ccc([N+](=O)[O-])cc2)CC1 | -0.1 | -2.4 | -2.2 | 1.6 | /
COc1cc(/C=C/[N+](=O)[O-])ccc1OC(=O)c1cc2ccccc2oc1=O | -2.3 | 2.6 | -3.9 | 2.8 | 69.6*
c1ccc(CN2CCN(c3nc(-c4ccccn4)nc4ccccc34)CC2)cc1 | -4.5 | -4.6 | 2.0 | -7.0 | 1.6
CC1CCCC2(C1)NC(=S)c1c(sc3c1CCCC3)N2 (configuration not stated) | -0.2 | -1.0 | -1.8 | 9.7 | 52.7*
Cc1cc(NC(=O)CSCC(=O)Nc2cc(Cl)ccc2N2CCN(C)CC2)no1 | 27.7* | 0.4 | -3.6 | 5.3 | /
CC1=C[C@]2(C[N+](Cc3ccccc3)=C(N)N2)n2c(=O)n(-c3ccccc3)c(=O)n2C1 | -3.2 | -2.2 | 1.5 | 1.4 | /
COc1ccc(S(=O)(=O)N2CCCCCC2)cc1NC(C)C(=O)Nc1ccc(NC(C)=O)cc1 (configuration not stated) | 32.5* | -4.0 | 2.4 | 1.4 | /
O=S(=O)(CC1NCc2cc(F)ccc21)NCc1ccc(F)cc1 (configuration not stated) | -4.0 | -8.8 | 4.0 | -4.1 | /
COc1cc(S(=O)(=O)N(Cc2ccc(C)cc2)Cc2ccco2)ccc1-n1cnnn1 | -0.4 | 0.2 | -0.1 | 1.8 | 3.4
O=C1C2=C(c3ccccc31)[N+](=O)C1CCCCC1N2[O-] (configuration not stated) | -15.9 | -12.4 | 5.9 | 25.4* | -34.6
CCOC(=O)CCCc1c[nH]c2ccccc12 | -0.5 | -5.3 | -2.2 | -2.1 | -1.4
Cc1ccccc1N1CCN(C2CCCN(C(=O)CCN3CCCCC3=O)C2)CC1 (configuration not stated) | 24.4* | 1.4 | 4.3 | -4.1 | -2.4
O=C(O)c1ccccc1C(=O)c1cccs1 | 23.7* | 7.8 | 0.7 | -1.4 | 0.6
Cc1cccc(CC2CC(=O)N(CCc3ccc4c(c3)OCO4)C2=O)c1 (configuration not stated) | 39.7* | 12.5 | 6.6 | -8.2 | 3.7
COc1ccc2[nH]c3c(c2c1)CCN[C@]31C(=O)N(Cc2ccccc2)c2ccccc21 | 0.1 | 1.4 | -5.2 | -3.7 | /
O=C1NC2c3c(I)sc(I)c3C(=O)C2O1 (configuration not stated) | -4.6 | 2.9 | 1.4 | 2.9 | /
O=C(CCc1ccccc1)N[C@H]1[C@H](OC(=O)c2cnccn2)CCC[C@]12C(=O)N(Cc1ccccc1)c1ccccc12 | 1.3 | 1.4 | 2.5 | -5.7 | /
N=c1n(CCCOc2ccccc2Cl)c2ccccc2n1CC(N)=O | 24.7* | -2.6 | 3.4 | -11.7 | -4.4
O=C(Cc1ccccc1)NN1C(=O)C2C(C1=O)C1C=CC2C12CC2 (configuration not stated) | 24.3* | 1.5 | 5.9 | -10.4 | -12.6
COC(=O)[C@H]1C[C@@]2(O)CN(S(=O)(=O)c3ccc(C)cc3)C[C@@]2(OC(=O)NC2CCCC2)C[C@H]1C(=O)OC | 23.7* | 13.0 | 3.4 | -8.8 | /
CCCC1(c2ccccc2)NC(=O)N(CC(=O)Nc2cc(C)on2)C1=O (configuration not stated) | 2.3 | 5.7 | -3.1 | -2.9 | -2.7
SMILES | UHRF1 binding | MBD2 DNA inh | LEDGF integ inh | TDP2 absorb | core dimer inh
O=C(CSc1nnc(NC(=O)c2ccccc2Cl)s1)Nc1ccc2c(c1)oc1ccccc12 | 0.3 | 4.2 | 0.0 | 9.7 | 49.2*
Cn1c(=O)c2c(nc(N3CCc4ccccc4C3)n2Cc2ccccc2F)n(C)c1=O | -0.6 | -1.8 | -1.1 | 4.0 | 2.7
CN1CCN(c2nc3c(c(=O)n(C)c(=O)n3C)n2Cc2ccccc2F)CC1 | 60.0* | 1.0 | -4.2 | 0.4 | -0.1
Cc1ccc(C(=O)Nc2ccc(O)c(C(=O)O)c2)o1 | 43.9* | 4.4 | 0.7 | -7.8 | -2.3
COc1ccc(CCN2CCCC(CN(C)Cc3cc(Cl)c(O)c(OC)c3)C2)cc1 (configuration not stated) | 53.7* | -1.4 | 0.6 | 7.6 | /
COc1ccccc1NC(=O)/C=C\c1ccco1 | 0.5 | 3.3 | -0.1 | -1.1 | 6.7

Bioassay records deposited in PubChem BioAssay by The Scripps Research Institute Molecular Screening Center.
